Test results: ChEMBL document CHEMBL1127019, “(S)-N-tert-butyl-3-(4-(2-methoxyphenyl)-piperazin-1-yl)-2-phenylpropanamide [(S)-WAY-100135]: a selective antagonist at presynaptic and postsynaptic 5-HT1A receptors” (J Med Chem, 1993)

What was measured:
[1] = molecular target: 5-hydroxytryptamine receptor 1B (Rattus norvegicus) (UniProt P28564); assay: In vitro binding affinity towards the 5-hydroxytryptamine 1B receptor at 10 e-6 M
Method in brief: (§1)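 Radioligand binding in vitro. Values are mean percent inhibition at 10⁻⁶ M, from at least three experiments each run in triplicate.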

[2] = molecular target: Adrenergic receptor beta (Rattus norvegicus) (UniProt P18090+P10608+P26255); assay: (§2) In vitro binding affinity towards the noradrenergic beta receptor at 10 e-6 M; type: protein assay
Method in brief: (§3)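 Radioligand binding at the receptor site, run at 10⁻⁶ M. Reported as mean percent inhibition from at least three experiments, each performed in triplicate.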

[3] = molecular target: T1, 5-hydroxytryptamine receptor 1A (Rattus norvegicus, UniProt P19327); assay: In vitro binding affinity towards the 5-hydroxytryptamine 1A receptor was evaluated
T1 sequence (P19327 whole entry): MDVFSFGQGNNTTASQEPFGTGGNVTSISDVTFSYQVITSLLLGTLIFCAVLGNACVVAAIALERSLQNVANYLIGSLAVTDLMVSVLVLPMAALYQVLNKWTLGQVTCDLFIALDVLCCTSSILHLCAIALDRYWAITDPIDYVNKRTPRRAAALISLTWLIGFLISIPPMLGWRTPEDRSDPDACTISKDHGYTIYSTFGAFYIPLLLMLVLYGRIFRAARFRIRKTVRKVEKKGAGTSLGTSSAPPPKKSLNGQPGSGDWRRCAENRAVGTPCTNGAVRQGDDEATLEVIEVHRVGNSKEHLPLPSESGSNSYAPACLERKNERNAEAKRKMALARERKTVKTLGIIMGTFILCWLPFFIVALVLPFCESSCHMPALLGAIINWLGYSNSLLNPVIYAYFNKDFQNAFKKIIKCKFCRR
Method in brief: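 Receptor binding at the 5-HT1A site, reported as IC50. Each value is the mean IC50 ± standard error of at least three experiments, each run in triplicate.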

[4] = molecular target: Adrenergic receptor alpha-2 (Rattus norvegicus) (UniProt P22086+P19328+P22909); assay: In vitro binding affinity towards the noradrenergic alpha-2 receptor at 10 e-6 M; type: protein assay; method in brief: as §1
[5] = molecular target: D(2) dopamine receptor (Rattus norvegicus) (UniProt P61169); assay: In vitro binding affinity towards the dopamine receptor D2 at 10 e-6 M; method in brief: as §1
[6] = molecular target: D(1A) dopamine receptor (Rattus norvegicus) (UniProt P18901); assay: In vitro binding affinity towards the dopamine receptor D1 at 10 e-6 M; method in brief: as §1
[7] = molecular target: T2, 5-hydroxytryptamine receptor 2C (Rattus norvegicus) (UniProt P08909); assay: In vitro binding affinity towards the 5-hydroxytryptamine 1C receptor at 10 e-6 M; method in brief: as §1
T2 sequence (whole entry): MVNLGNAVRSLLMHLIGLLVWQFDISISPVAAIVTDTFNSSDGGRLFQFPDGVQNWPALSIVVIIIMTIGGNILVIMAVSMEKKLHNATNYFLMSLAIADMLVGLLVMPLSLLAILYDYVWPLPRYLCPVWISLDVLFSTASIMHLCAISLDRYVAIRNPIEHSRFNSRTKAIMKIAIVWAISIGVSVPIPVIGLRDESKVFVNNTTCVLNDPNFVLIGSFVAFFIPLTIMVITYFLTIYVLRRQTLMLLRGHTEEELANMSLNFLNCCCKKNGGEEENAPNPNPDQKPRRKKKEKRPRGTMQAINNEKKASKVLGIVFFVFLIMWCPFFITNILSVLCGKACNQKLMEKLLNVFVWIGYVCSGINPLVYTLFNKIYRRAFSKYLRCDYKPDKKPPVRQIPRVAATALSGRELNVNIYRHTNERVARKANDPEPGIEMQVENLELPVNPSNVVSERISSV

[8] = molecular target: Serotonin 2 (5-HT2) receptor (Rattus norvegicus) (UniProt P30994+P08909+P14842); assay: (§4) In vitro binding affinity towards the 5-hydroxytryptamine 2 receptor at 10 e-6 M; type: protein assay; method in brief: as §1
[9] = molecular target: T3, Adrenergic receptor alpha-1 (Rattus norvegicus, UniProt P15823+P23944+P43140); assay: In vitro binding affinity towards the anor-adrenergic alpha-1 receptor at 10 e-6 M; type: protein assay; method in brief: as §1
T3 sequence (P15823 whole entry): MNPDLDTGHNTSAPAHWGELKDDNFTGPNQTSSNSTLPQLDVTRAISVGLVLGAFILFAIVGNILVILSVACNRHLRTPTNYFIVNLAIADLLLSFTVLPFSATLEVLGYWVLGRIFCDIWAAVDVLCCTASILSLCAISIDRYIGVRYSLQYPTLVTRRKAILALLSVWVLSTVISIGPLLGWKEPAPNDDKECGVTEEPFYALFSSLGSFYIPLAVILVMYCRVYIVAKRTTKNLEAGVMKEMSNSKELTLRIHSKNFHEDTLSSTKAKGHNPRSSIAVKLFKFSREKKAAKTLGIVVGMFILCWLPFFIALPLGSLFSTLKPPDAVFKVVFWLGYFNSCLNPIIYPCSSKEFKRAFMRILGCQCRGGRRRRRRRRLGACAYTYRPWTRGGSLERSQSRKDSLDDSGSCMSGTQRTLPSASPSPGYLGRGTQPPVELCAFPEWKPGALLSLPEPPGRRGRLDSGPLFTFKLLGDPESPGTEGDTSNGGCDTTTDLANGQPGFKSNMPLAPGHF
T3 sequence (P23944 whole entry): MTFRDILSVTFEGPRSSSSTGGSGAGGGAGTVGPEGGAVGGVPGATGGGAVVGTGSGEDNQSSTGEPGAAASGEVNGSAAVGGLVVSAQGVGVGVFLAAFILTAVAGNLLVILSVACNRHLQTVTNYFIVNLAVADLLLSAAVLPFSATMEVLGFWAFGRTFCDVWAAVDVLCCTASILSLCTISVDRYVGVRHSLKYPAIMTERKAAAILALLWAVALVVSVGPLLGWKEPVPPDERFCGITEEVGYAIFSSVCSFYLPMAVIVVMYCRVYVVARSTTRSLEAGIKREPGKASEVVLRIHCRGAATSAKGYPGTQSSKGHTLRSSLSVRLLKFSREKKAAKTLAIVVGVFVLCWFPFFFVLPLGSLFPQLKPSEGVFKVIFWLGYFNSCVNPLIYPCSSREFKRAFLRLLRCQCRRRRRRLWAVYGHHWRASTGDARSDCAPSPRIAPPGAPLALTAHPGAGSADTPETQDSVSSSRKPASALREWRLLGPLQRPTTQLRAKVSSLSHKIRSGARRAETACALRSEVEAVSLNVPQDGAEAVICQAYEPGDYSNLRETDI
T3 sequence (P43140 whole entry): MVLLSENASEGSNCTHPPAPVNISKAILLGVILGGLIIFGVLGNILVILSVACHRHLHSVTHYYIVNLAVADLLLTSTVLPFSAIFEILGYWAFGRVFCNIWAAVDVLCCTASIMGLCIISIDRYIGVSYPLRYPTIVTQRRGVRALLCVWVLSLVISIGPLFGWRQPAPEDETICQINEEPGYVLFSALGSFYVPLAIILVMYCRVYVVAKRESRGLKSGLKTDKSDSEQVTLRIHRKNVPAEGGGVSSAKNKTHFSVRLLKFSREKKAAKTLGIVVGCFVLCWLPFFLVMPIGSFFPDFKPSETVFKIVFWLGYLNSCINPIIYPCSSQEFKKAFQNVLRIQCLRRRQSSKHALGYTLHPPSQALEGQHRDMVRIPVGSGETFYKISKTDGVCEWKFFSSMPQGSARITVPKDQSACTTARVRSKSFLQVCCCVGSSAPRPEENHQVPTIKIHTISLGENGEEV

Rattus norvegicus [10] = assay: Minimum effective dose administered subcutaneously to block the effect of 8-hydroxy-DPAT; type: functional
Method in brief: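 Rats pretreated sc with vehicle or test agent, then given 8-OH-DPAT iv 30 min later to induce the behavioral syndrome. Groups of at least 10 rats were used, and the 8-OH-DPAT ED50 was determined by the sequential up/down method.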

[11] = molecular target: T3, Adrenergic receptor alpha-1; assay: In vitro binding affinity towards the noradrenergic alpha-1 receptor at 10 e-6 M; type: protein assay; method in brief: as §1
Rattus norvegicus [12] = assay: Decrease in hippocampal level of 5-HT at preinjection of 1 mg/kg, sc; type: functional, Hippocampus; conditions: route subcutaneous
Adrenergic receptor beta = Adrenergic receptor beta (Rattus norvegicus, UniProt P18090+P10608+P26255); assay: as §2; type: protein assay; method in brief: as §3
Rattus norvegicus [13] = assay: Decrease in hippocampal level of 5-HTat preinjection of 0.1 mg/kg, sc; type: functional, Hippocampus; conditions: route subcutaneous
Rattus norvegicus [14] = assay: Decrease in hippocampal level of 5-HT at preinjection of 5 mg/kg, sc; type: functional, Hippocampus; conditions: route subcutaneous
Method in brief: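 Microdialysis in conscious, freely moving rats. Test agent given sc, and extracellular 5-HT measured in hippocampus for up to 2.5 h after dosing. Values expressed as % of preinjection control levels.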

[15] = molecular target: Serotonin 2 (5-HT2) receptor (Rattus norvegicus, UniProt P30994+P08909+P14842); assay: as §4; type: protein assay; method in brief: as §1
[16] = molecular target: T3, Adrenergic receptor alpha-1; assay: In vitro binding affinity towards the alpha-1 receptor at 10 e-6 M; type: protein assay; method in brief: as §1

D(2) dopamine receptor (Rattus norvegicus), sequence (P61169 whole entry): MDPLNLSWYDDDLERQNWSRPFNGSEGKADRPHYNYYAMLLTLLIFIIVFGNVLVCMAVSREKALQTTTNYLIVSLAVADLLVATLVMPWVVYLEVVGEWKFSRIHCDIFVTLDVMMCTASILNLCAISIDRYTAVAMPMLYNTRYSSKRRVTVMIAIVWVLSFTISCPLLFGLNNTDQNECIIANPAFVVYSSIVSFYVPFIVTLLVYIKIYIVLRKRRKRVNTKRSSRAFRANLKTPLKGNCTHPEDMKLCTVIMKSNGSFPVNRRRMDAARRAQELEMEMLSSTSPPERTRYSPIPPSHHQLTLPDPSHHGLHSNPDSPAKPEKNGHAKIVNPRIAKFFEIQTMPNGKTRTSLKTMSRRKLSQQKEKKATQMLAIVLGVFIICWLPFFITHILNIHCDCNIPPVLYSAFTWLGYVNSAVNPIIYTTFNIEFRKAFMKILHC
5-hydroxytryptamine receptor 1B (Rattus norvegicus), sequence (P28564 whole entry): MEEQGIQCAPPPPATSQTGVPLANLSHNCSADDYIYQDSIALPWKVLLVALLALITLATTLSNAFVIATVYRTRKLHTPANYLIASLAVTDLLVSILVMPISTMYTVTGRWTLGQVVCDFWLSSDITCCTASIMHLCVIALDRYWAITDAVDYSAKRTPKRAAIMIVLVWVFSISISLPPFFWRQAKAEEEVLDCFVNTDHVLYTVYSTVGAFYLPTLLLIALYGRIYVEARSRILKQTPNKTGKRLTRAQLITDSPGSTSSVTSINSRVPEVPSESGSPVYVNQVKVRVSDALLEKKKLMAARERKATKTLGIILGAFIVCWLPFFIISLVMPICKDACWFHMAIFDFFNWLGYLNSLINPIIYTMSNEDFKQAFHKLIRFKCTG
D(1A) dopamine receptor (Rattus norvegicus), sequence (P18901 whole entry): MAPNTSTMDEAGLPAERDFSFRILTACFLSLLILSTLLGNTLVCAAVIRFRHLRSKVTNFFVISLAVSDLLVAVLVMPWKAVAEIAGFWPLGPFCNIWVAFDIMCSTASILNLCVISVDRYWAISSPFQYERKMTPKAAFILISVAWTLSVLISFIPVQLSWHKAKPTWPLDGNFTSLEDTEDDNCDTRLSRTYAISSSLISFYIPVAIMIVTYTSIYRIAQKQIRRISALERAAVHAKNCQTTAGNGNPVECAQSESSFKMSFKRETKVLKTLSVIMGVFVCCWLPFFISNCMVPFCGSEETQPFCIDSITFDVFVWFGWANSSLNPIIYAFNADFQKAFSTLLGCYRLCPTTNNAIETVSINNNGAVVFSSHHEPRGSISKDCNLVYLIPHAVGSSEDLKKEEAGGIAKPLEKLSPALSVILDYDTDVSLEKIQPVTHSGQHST
Serotonin 2 (5-HT2) receptor (Rattus norvegicus), sequence (P14842 whole entry, looked up, one chain of several): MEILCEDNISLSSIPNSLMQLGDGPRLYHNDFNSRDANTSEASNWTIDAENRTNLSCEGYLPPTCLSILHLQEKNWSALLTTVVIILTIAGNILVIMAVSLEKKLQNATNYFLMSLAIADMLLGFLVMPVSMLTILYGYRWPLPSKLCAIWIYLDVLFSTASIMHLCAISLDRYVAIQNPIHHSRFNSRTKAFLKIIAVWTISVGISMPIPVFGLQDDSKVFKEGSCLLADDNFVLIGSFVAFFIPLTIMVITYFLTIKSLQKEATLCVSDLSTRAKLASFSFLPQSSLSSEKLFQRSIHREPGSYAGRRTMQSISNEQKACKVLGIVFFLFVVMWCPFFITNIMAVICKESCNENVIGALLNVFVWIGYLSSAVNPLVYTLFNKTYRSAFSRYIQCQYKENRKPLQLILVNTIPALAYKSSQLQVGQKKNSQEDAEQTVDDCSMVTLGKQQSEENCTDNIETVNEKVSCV
Serotonin 2 (5-HT2) receptor (Rattus norvegicus), sequence (P30994 whole entry, looked up, one chain of several): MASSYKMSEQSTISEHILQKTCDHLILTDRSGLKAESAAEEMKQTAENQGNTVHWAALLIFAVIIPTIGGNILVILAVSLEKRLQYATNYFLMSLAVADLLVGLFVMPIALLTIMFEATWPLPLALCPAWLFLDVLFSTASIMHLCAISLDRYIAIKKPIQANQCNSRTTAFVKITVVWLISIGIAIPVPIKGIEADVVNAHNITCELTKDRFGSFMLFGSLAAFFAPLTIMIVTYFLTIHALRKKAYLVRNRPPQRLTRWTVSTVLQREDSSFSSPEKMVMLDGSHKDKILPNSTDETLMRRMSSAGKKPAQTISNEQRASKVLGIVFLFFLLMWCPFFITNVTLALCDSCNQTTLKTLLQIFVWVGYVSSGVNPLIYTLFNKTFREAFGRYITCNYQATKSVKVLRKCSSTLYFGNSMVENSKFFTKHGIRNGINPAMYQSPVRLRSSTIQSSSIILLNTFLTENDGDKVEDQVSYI

inhibition [1] | inhibition [2] | IC50 [3] | inhibition [4] | inhibition [5] | inhibition [6] | inhibition [7] | Structure (SMILES) | also measured
27% | 20% | 33.9 nM | 10% | 14% | 20% | 37% | COc1ccccc1N1CCN(CC(C(=O)NC(C)(C)C)c2ccccc2)CC1 (centres undefined) | inhibition [8]: 37%; IC50 [9]: 1491 nM; minimal effective dose (Rattus norvegicus [10]; Rattus norvegicus, sc, read-out: MED): 3 mg/kg
– | – | – | – | – | – | – | COc1ccccc1N1CCN(C[C@@H](C(=O)NC(C)(C)C)c2ccccc2)CC1 (stereo in doubt; (R)-5) | MED (Rattus norvegicus [10]): 10 mg/kg
21% | 7% | 437 nM | 7% | 4% | 2% | 14% | COc1ccccc1N1CCN(C[C@H](C(=O)NC(C)(C)C)c2ccccc2)CC1 | IC50 [11]: 2781 nM; inhibition [8]: 13%
– | – | – | – | – | – | – | O=C1CC2(CCCC2)CC(=O)N1CCCCN1CCN(c2ncccn2)CC1 [BUSPIRONE] | Decrease (Rattus norvegicus [12]): 39.9%; IC50 (Adrenergic receptor beta): > 1000 nM
– | – | – | – | – | – | – | CCCN(CCC)C1CCc2cccc(O)c2C1 (centres undefined) [8-OH-DPAT] | Decrease (Rattus norvegicus [13]): 19.2%
– | – | – | – | – | – | – | COc1ccccc1N1CCN(C[C@@H](C(=O)NC(C)(C)C)c2ccccc2)CC1 (stereo in doubt; (S)-5) | MED (Rattus norvegicus [10]): 1 mg/kg
– | – | – | – | – | – | – | COc1ccccc1N1CCN(CCN2C(=O)CC3(CCCC3)CC2=O)CC1.Cl.Cl | Decrease (Rattus norvegicus [14]): 37.6%
22% | 12% | – | 11% | 20% | 22% | 50% | COc1ccccc1N1CCN(C[C@@H](C(=O)NC(C)(C)C)c2ccccc2)CC1 [listing 1 of 2 here] | –
– | – | 15.5 nM | – | – | – | – | COc1ccccc1N1CCN(C[C@@H](C(=O)NC(C)(C)C)c2ccccc2)CC1 [listing 2 of 2 here] | IC50 [15]: 1393 nM; IC50 [16]: 1878 nM
